Reference: PMC7495282 (British Journal of Clinical Pharmacology, 2020)
pIC50: −log10 of the molar value. Where two headings read alike, the source gives them in different places.

How the values were obtained:
[1] = cited from earlier work
[2] = Study 2 safety and tolerability; format: in vivo, healthy Japanese subjects
In short: (§1)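 Healthy Japanese males, 20–45 y. Safety was assessed from adverse events, laboratory tests, vital signs (BP, pulse rate, body temperature) and 12-lead ECG. Adverse events were coded by MedDRA/J (versions 19.0 and 19.1) System Organ Class and Preferred Term. Safety set was all consenting subjects given at least 1 dose of any study drug.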

P‐glycoprotein (P‐gp) = conditions: in vitro; cited from earlier work
[3] = cited from earlier work; remark: listed apart in the source
[4] = format: in vivo, healthy Japanese subjects
In short: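 Healthy Japanese males, 20–45 y. Oral 5 mg, fasted, Day 1. CYP3A inducer 600 mg orally once daily before breakfast for 9 days from Day 8; Day 13 dose given fasted 2 h after inducer. Plasma taken predose to 96 h (1700 g, 10 min, 4 °C; stored ≤−20 °C). Parent and metabolites M1, M4, M11 by SPE–LC–MS/MS. Noncompartmental analysis; GLSM ratios, 90% CI.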

[5] = cited from earlier work; remark: listed apart in the source
CYP3A4 = conditions: human liver microsomes and human CYP expression system; cited from earlier work
[6] = Study 1: single-dose esaxerenone pharmacokinetics alone and with itraconazole; format: in vivo, healthy Japanese subjects
In short: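 Healthy Japanese males, 20–45 y, BMI 18.5–<25 kg m−2. Oral 2.5 mg tablet with 200 mL water, fasted (≥10 h before, 4 h after), on Day 1. CYP3A inhibitor 200 mg twice on Day 8, then once daily Days 9–16. Day 13 co-dose given fasted. Plasma sampled predose to 96 h, extracted by SPE, assayed by LC–MS/MS. Noncompartmental PK; GLSM ratios with 90% CI.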

[7] = esaxerenone 20 mg; ref unpublished data on file, Daiichi Sankyo Co., Ltd.; cited from earlier work
[8] = system: mineralocorticoid receptor (MR); conditions: in vitro, cited from earlier work
[9] = Study 1 safety and tolerability; format: in vivo, healthy Japanese subjects; conditions: for Blood creatine phosphokinase increased, TEAE / Eosinophil count increased, TEAE / Rash, TEAE: n = 20
In short: as §1

CYP3A5 = conditions: human liver microsomes and human CYP expression system; cited from earlier work
[10] = system: breast cancer resistance protein; conditions: in vitro; cited from earlier work
human MR = conditions: read-out: half-maximal inhibitory concentration for the transcriptional activity of human MR; in vitro; cited from earlier work
[11] = in the presence of ketoconazole; cited from earlier work
[12] = Study 2, esaxerenone 5 mg + rifampicin, n = 11
[13] = Study 2, esaxerenone 5 mg alone, n = 12
[14] = (esaxerenone + rifampicin)/(esaxerenone alone), 5 mg
[15] = coadministration with rifampicin vs esaxerenone alone
[16] = esaxerenone 5 mg + rifampicin, n = 11
[17] = esaxerenone 5 mg single oral dose + rifampicin 600 mg once daily, n = 11
[18] = esaxerenone 5 mg single oral dose, alone, n = 11
[19] = esaxerenone 5 mg, alone, n = 11
[20] = (esaxerenone + itraconazole)/(esaxerenone alone), 2.5 mg
[21] = esaxerenone 2.5 mg + itraconazole, n = 20
[22] = esaxerenone 2.5 mg single oral dose + itraconazole 200 mg, n = 20
[23] = esaxerenone 2.5 mg single oral dose, alone, n = 20
[24] = esaxerenone 2.5 mg, alone, n = 20
[25] = Study 1, esaxerenone 2.5 mg + itraconazole
[26] = Study 1, esaxerenone 2.5 mg alone

SMILES: Cc1c(C(=O)Nc2ccc(S(C)(=O)=O)cc2)cn(CCO)c1-c1ccccc1C(F)(F)F [Esaxerenone]
- tolerability ([1]; both dosages (2.5 and 5 mg d^−1)): well tolerated
- clinical efficacy vs eplerenone 50 mg d^−1 ([1]; esaxerenone 2.5 mg d^−1, essential hypertension): noninferior
- clinical efficacy of 5 mg d^−1 dosage vs 2.5 mg d^−1 dosage ([1]; essential hypertension): superior
- serious AEs ([2]; Study 2): No serious AEs
- Blood creatine phosphokinase increased, TEAE [2, 12]: 0 number of subjects (%)
- Eosinophil count increased, TEAE [2, 12]: 1 (9.1) number of subjects (%)
- Rash, TEAE [2, 12]: 0 number of subjects (%)
- Blood creatine phosphokinase increased, TEAE [2, 13]: 0 number of subjects (%)
- Eosinophil count increased, TEAE [2, 13]: 0 number of subjects (%)
- Rash, TEAE [2, 13]: 1 (8.3) number of subjects (%)
- subjects reporting TEAEs ([2]; Study 2, whole study): 2 subjects
- safety and tolerability (in words) ([2]; administered concomitantly with rifampicin): safe and well tolerated
- substrate of P-glycoprotein (P‐glycoprotein (P‐gp)): substrate
- proportion of unchanged drug excreted in faeces ([3]; 14C-labelled esaxerenone): 18.7%
- proportion of unchanged drug excreted in urine ([3]; 14C-labelled esaxerenone): 1.6%
- overall excretion rate of oxidised metabolites ([3]; metabolite profiles in faeces and urine): about 30 % of the total dose
- AUCinf GLSM ratio (90% CI) [4, 14]: 0.312 (0.297, 0.328)
- Cmax GLSM ratio (90% CI) [4, 14]: 0.659 (0.599, 0.724)
- decrease in esaxerenone Cmax [4, 15]: 34.1%
- fold reduction of esaxerenone AUCinf [4, 15]: approximately 0.3 fold
- AUCinf, GLSM [4, 16]: 350 ng·h/mL
- Cmax, GLSM [4, 16]: 47.2 ng/mL
- AUCinf, arithmetic mean (SD) [4, 17]: 351 (24.8) ng h mL^−1
- CL/F, arithmetic mean (SD) [4, 17]: 14.3 (1.01) L h^−1
- Cmax, arithmetic mean (SD) [4, 17]: 47.6 (6.22) ng mL^−1
- t1/2, arithmetic mean (SD) [4, 17]: 8.63 (1.67) h
- tmax, median (range) [4, 17]: 2.50 (1.00–4.00) h
- AUCinf, arithmetic mean (SD) [4, 18]: 1130 (150) ng h mL^−1
- CL/F, arithmetic mean (SD) [4, 18]: 4.50 (0.634) L h^−1
- t1/2, arithmetic mean (SD) [4, 18]: 16.6 (2.38) h
- tmax, median (range) [4, 18]: 2.50 (1.50–3.50) h
- Cmax, arithmetic mean (SD) ([4]; esaxerenone 5 mg single oral dose, alone, n = 11, plasma): 72.4 (10.1) ng mL^−1
- AUCinf, GLSM [4, 19]: 1121 ng·h/mL
- Cmax, GLSM [4, 19]: 71.7 ng/mL
- absolute bioavailability [5]: approximately 90%
- involvement of CYP3A4 in oxidative metabolism (CYP3A4): involved in the oxidative metabolism
- AUCinf GLSM ratio (90% CI) [6, 20]: 1.53 (1.45, 1.62)
- Cmax GLSM ratio (90% CI) [6, 20]: 1.13 (1.05, 1.20)
- AUCinf GLSM ratio (90% CI) ([6]; (esaxerenone + itraconazole)/(esaxerenone alone), 2.5 mg, listed as esaxerenone): 1.53 (1.45–1.62)
- increase in esaxerenone Cmax ([6]; coadministration of itraconazole vs esaxerenone alone): 12.6%
- AUCinf, GLSM [6, 21]: 976 ng·h/mL
- Cmax, GLSM [6, 21]: 41.0 ng/mL
- AUCinf, arithmetic mean (SD) [6, 22]: 996 (219) ng h mL^−1
- CL/F, arithmetic mean (SD) [6, 22]: 2.61 (0.477) L h^−1
- Cmax, arithmetic mean (SD) [6, 22]: 41.7 (8.46) ng mL^−1
- t1/2, arithmetic mean (SD) [6, 22]: 25.9 (4.21) h
- tmax, median (range) [6, 22]: 2.00 (1.00–4.00) h
- AUCinf, arithmetic mean (SD) [6, 23]: 648 (121) ng h mL^−1
- CL/F, arithmetic mean (SD) [6, 23]: 3.98 (0.696) L h^−1
- t1/2, arithmetic mean (SD) [6, 23]: 20.7 (3.96) h
- tmax, median (range) [6, 23]: 2.25 (1.50–4.00) h
- Cmax, arithmetic mean (SD) ([6]; esaxerenone 2.5 mg single oral dose, alone, n = 20, plasma): 36.7 (5.36) ng mL^−1
- AUCinf, GLSM [6, 24]: 637 ng·h/mL
- Cmax, GLSM [6, 24]: 36.4 ng/mL
- mean plasma concentrations, Japanese vs Caucasian subjects [7]: similar
- MR affinity relative to eplerenone ([8]; fold greater than eplerenone): 4 fold
- MR affinity relative to spironolactone ([8]; fold greater than spironolactone): 76 fold
- serious AEs ([9]; Study 1): No serious AEs
- Blood creatine phosphokinase increased, TEAE [9, 25]: 0 number of subjects (%)
- Eosinophil count increased, TEAE [9, 25]: 0 number of subjects (%)
- Rash, TEAE [9, 25]: 0 number of subjects (%)
- Blood creatine phosphokinase increased, TEAE [9, 26]: 1 (5.0) number of subjects (%)
- Eosinophil count increased, TEAE [9, 26]: 0 number of subjects (%)
- Rash, TEAE [9, 26]: 0 number of subjects (%)
- subjects reporting TEAEs ([9]; Study 1, whole study): 1 subject
- safety and tolerability (in words) ([9]; administered concomitantly with itraconazole): safe and well tolerated
- involvement of CYP3A5 in oxidative metabolism (CYP3A5): involved in the oxidative metabolism
- substrate of breast cancer resistance protein [10]: substrate

SMILES: COC(=O)[C@@H]1CC2=CC(=O)CC[C@]2(C)[C@@]23O[C@@H]2C[C@@]2(C)[C@@H](CC[C@@]24CCC(=O)O4)[C@H]13 [eplerenone]
- pIC50 (human MR): 6.01
- increase in eplerenone exposure [11]: 5 fold
